The structures appear in SMILES notation. Some results are limits rather than exact numbers.

Assay type in all cases: functional
Experiment [1] deals with Staphylococcus aureus. Nature of the experiment: Antibacterial activity against Staphylococcus aureus assessed as growth inhibition at 25 ug/well after 24 hrs by agar well diffusion method. Particulars: read-out: DIZ. In outline: (§1)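 Agar well diffusion on […] swabbed with a 24 h broth culture. Samples were dissolved in DMSO and loaded at three per-well amounts into 6 mm wells. Incubation was 37 °C for 24 h, then inhibition zone diameter was read in mm. DMSO served as the negative control. Runs were in duplicate and averaged.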
(In general: A growth-free zone around the sample is the usual read-out of agar diffusion tests.)

Experiment [2] deals with Staphylococcus aureus. The experiment in a line: Antibacterial activity against Staphylococcus aureus assessed as growth inhibition at 50 ug/well after 24 hrs by agar well diffusion method. Particulars: read-out: DIZ. In a few lines: as §1
Experiment [3] relates to Staphylococcus aureus. The experiment in a line: Antibacterial activity against Staphylococcus aureus assessed as growth inhibition at 100 ug/well after 24 hrs by agar well diffusion method. The conditions noted are these: read-out: DIZ. In outline:
as §1

Experiment [4] concerns Bacillus subtilis. Nature of the experiment: Antibacterial activity against Bacillus subtilis assessed as growth inhibition at 25 ug/well after 24 hrs by agar well diffusion method. The conditions noted are these: read-out: DIZ. In a few lines: as §1
In experiment [5] the test system is Bacillus subtilis. Nature of the experiment: Antibacterial activity against Bacillus subtilis assessed as growth inhibition at 50 ug/well after 24 hrs by agar well diffusion method. The conditions noted are these: read-out: DIZ. In outline: as §1
The test system of experiment [6] is Bacillus subtilis. Nature of the experiment: Antibacterial activity against Bacillus subtilis assessed as growth inhibition at 100 ug/well after 24 hrs by agar well diffusion method. Particulars: read-out: DIZ. In a few lines:
as §1

In experiment [7] the test system is Pseudomonas aeruginosa. Nature of the experiment: Antibacterial activity against Pseudomonas aeruginosa assessed as growth inhibition at 25 ug/well after 24 hrs by agar well diffusion method. Particulars: read-out: DIZ. In outline: as §1
Experiment [8] relates to Pseudomonas aeruginosa. Nature of the experiment: Antibacterial activity against Pseudomonas aeruginosa assessed as growth inhibition at 50 ug/well after 24 hrs by agar well diffusion method. The conditions noted are these: read-out: DIZ. In outline: as §1
Experiment [9] relates to Pseudomonas aeruginosa. The experiment in a line: Antibacterial activity against Pseudomonas aeruginosa assessed as growth inhibition at 100 ug/well after 24 hrs by agar well diffusion method. Particulars: read-out: DIZ. In a few lines:
as §1

For experiment [10], the system named is Klebsiella pneumoniae. Nature of the experiment: Antibacterial activity against Klebsiella pneumoniae assessed as growth inhibition at 25 ug/well after 24 hrs by agar well diffusion method. The conditions noted are these: read-out: DIZ. In outline:
as §1

Experiment [11] has as its system Klebsiella pneumoniae. The experiment in a line: Antibacterial activity against Klebsiella pneumoniae assessed as growth inhibition at 50 ug/well after 24 hrs by agar well diffusion method. The conditions noted are these: read-out: DIZ. In a few lines:
as §1

Experiment [12] relates to Klebsiella pneumoniae. Nature of the experiment: Antibacterial activity against Klebsiella pneumoniae assessed as growth inhibition at 100 ug/well after 24 hrs by agar well diffusion method. The conditions noted are these: read-out: DIZ. In outline:
as §1

Experiment [13] has as its system Aspergillus niger. Nature of the experiment: Antifungal activity against Aspergillus niger assessed as inhibition of spore germination at 25 ug/well after 48 hrs by agar well diffusion method. The conditions noted are these: read-out: DIZ. In a few lines:
(§2)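 Well diffusion using 6 mm bored wells loaded with DMSO solutions at three per-well amounts, with a DMSO negative control. Plates were held at 28 °C for 48 h, then zone of inhibition diameter was measured in mm. Runs were in duplicate and averaged.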

For experiment [14], the system named is Aspergillus niger. The experiment in a line: Antifungal activity against Aspergillus niger assessed as inhibition of spore germination at 50 ug/well after 48 hrs by agar well diffusion method. The conditions noted are these: read-out: DIZ. In a few lines: as §2
Experiment [15] has as its system Staphylococcus aureus. Nature of the experiment: Antibacterial activity against Staphylococcus aureus assessed as growth inhibition after 24 hrs by broth dilution method. In outline:
(§3)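 Tube broth dilution with fresh nutrient broth as diluent and a 24 h old bacterial culture. Compound dilutions were added to the tubes, which were incubated at 37 °C for 24 h. Solvent control without sample was run in parallel. MIC was the lowest concentration showing no visible turbidity.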

Experiment [16] concerns Bacillus subtilis. Nature of the experiment: Antibacterial activity against Bacillus subtilis assessed as growth inhibition after 24 hrs by broth dilution method. In outline:
as §3

Experiment [17] concerns Pseudomonas aeruginosa. The experiment in a line: Antibacterial activity against Pseudomonas aeruginosa assessed as growth inhibition after 24 hrs by broth dilution method. In a few lines:
as §3

The subject of experiment [18] is Klebsiella pneumoniae. The experiment in a line: Antibacterial activity against Klebsiella pneumoniae assessed as growth inhibition after 24 hrs by broth dilution method. In outline: as §3
Experiment [19] relates to Aspergillus niger. The experiment in a line: Antifungal activity against Aspergillus niger assessed as growth inhibition after 48 hrs by broth dilution method. In a few lines:
(§4)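 Tube broth dilution with nutrient broth as diluent. Compound dilutions were added to fungal cultures and incubated at 28 °C for 48 h. A solvent control without sample was included. MIC was the lowest concentration with no visible growth or turbidity.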

The test system of experiment [20] is Penicillium chrysogenum. The experiment in a line: Antifungal activity against Penicillium chrysogenum assessed as growth inhibition after 48 hrs by broth dilution method. In a few lines:
as §4

The test system of experiment [21] is Staphylococcus aureus. Nature of the experiment: Bactericidal activity against Staphylococcus aureus after 24 hrs.
The subject of experiment [22] is Bacillus subtilis. The experiment in a line: Bactericidal activity against Bacillus subtilis after 24 hrs.
The test system of experiment [23] is Pseudomonas aeruginosa. Nature of the experiment: Bactericidal activity against Pseudomonas aeruginosa after 24 hrs.
The subject of experiment [24] is Klebsiella pneumoniae. The experiment in a line: Bactericidal activity against Klebsiella pneumoniae after 24 hrs.
Experiment [25] concerns Aspergillus niger. Nature of the experiment: Fungicidal activity against Aspergillus niger after 48 hrs.
Experiment [26] deals with Penicillium chrysogenum. Nature of the experiment: Fungicidal activity against Penicillium chrysogenum after 48 hrs.
Experiment [27] concerns Staphylococcus aureus. The experiment in a line: Ratio of MBC to MIC for Staphylococcus aureus.
In experiment [28] the test system is Aspergillus niger. Nature of the experiment: Ratio of MFC to MIC for Aspergillus niger.

With `c1ccc(-c2csc(Nc3cc(-c4ccccc4)n(-c4nc(-c5ccccc5)cs4)n3)n2)cc1`, the zone of inhibition at 25 µg/disc in [1] came out at 29 mm; in experiment [4], 25 mm; in [7], 17 mm; in [10], 30 mm; in experiment [13] it was 25 mm. The zone of inhibition at 50 µg/disc in experiment [2] was 31 mm; in experiment [5] it was 26 mm; in experiment [8], 18 mm; in experiment [11], 32 mm; in experiment [14], 28 mm. The zone of inhibition at 100 µg/disc in [3] turned out to be 32 mm; in experiment [6], 28 mm; in [9], 21 mm; in [12], 35 mm. The MIC in [15] was 12.5 µg; in [16] it was 50 µg; in experiment [17], 50 µg; in experiment [18], 50 µg; in experiment [19], 25 µg; in experiment [20], 50 µg. Besides, the MBC was 50 µg in [21], 200 µg in experiment [22], more than 200 µg in [23] and more than 200 µg in experiment [24]. In addition, the MFC in [25] amounted to 100 µg; in experiment [26] it was 200 µg.
Consider `O=C(N[C@H](CO)[C@H](O)c1ccc([N+](=O)[O-])cc1)C(Cl)Cl` [CHLORAMPHENICOL], for which the zone of inhibition at 25 µg/disc worked out at 30 mm in experiment [1]; 32 mm in experiment [4]; 25 mm in experiment [7]; 38 mm in experiment [10]; 31 mm in experiment [13]. Besides, the zone of inhibition at 50 µg/disc in experiment [2] was 33 mm; in [5], 34 mm; in experiment [8] it was 27 mm; in [11], 40 mm; in experiment [14] it was 33 mm. Further, the zone of inhibition at 100 µg/disc came out at 35 mm in experiment [3], 38 mm in experiment [6], 30 mm in experiment [9] and 42 mm in experiment [12]. For the same compound, the MIC in experiment [15] worked out at 6.25 µg; in experiment [16], 6.25 µg; in experiment [17], 6.25 µg; in experiment [18], 12.5 µg.
As to `c1ccc(-c2c[nH]c(Nc3cc(-c4ccccc4)n(-c4nc(-c5ccccc5)cs4)n3)n2)cc1`, the zone of inhibition at 25 µg/disc in [1] turned out to be 27 mm; in experiment [4], 24 mm; in [7], 15 mm; in experiment [10] it was 28 mm; in experiment [13] it was 32 mm. Further, the zone of inhibition at 50 µg/disc in [2] amounted to 28 mm; in [5], 26 mm; in [8] it was 17 mm; in [11], 29 mm; in experiment [14], 34 mm. For the same compound, the zone of inhibition at 100 µg/disc in experiment [3] was 30 mm; in experiment [6], 27 mm; in [9] it was 20 mm; in experiment [12], 33 mm. For the same compound, the MIC in [15] is 12.5 µg; in experiment [16], 50 µg; in experiment [17], 50 µg; in experiment [18] it was 50 µg; in [19], 12.5 µg; in experiment [20] it was 25 µg. The MBC in [21] is 50 µg; in [22], 200 µg; in [23] it was more than 200 µg; in experiment [24] it was more than 200 µg. In addition, the MFC in experiment [25] and in experiment [26] was 100 µg each time.
On to `CC(=O)N1CCN(c2ccc(OCC3COC(Cn4ccnc4)(c4ccc(Cl)cc4Cl)O3)cc2)CC1` (stereo unspecified) [KETOCONAZOLE], for which the results for the MIC in experiment [19] and in [20] were 6.25 µg and 12.5 µg, respectively.
As to `Clc1ccc(-c2csc(Nc3cc(-c4ccc(Cl)cc4)n(-c4nc(-c5ccc(Cl)cc5)cs4)n3)n2)cc1`, the zone of inhibition at 25 µg/disc in experiment [1] turned out to be 34 mm; in [4], 29 mm; in experiment [7] it was 20 mm; in experiment [10], 35 mm; in experiment [13], 29 mm. Further, the zone of inhibition at 50 µg/disc in [2] came out at 36 mm; in experiment [5], 32 mm; in experiment [8] it was 22 mm; in experiment [11], 37 mm; in experiment [14], 31 mm. Further, the zone of inhibition at 100 µg/disc in experiment [3] was found to be 38 mm; in experiment [6], 35 mm; in [9] it was 25 mm; in [12], 41 mm. The MIC in experiment [15] stood at 6.25 µg; in experiment [16], 25 µg; in experiment [17] it was 50 µg; in experiment [18], 25 µg; in [19] it was 12.5 µg; in [20], 50 µg. Besides, the MBC in experiment [21] stood at 12.5 µg; in experiment [22] it was 100 µg; in experiment [23], 200 µg; in experiment [24], 100 µg. Besides, the MFC worked out at 100 µg in experiment [25] and 200 µg in experiment [26]. In addition, the Ratio in experiment [27] came out at 2.
On to `Cc1ccc(-c2c[nH]c(Nc3cc(-c4ccc(C)cc4)n(-c4nc(-c5ccc(C)cc5)cs4)n3)n2)cc1`, for which the zone of inhibition at 25 µg/disc in experiment [1] worked out at 12 mm; in experiment [4], 12 mm; in experiment [7] it was 6 mm; in [10], 13 mm; in experiment [13], 16 mm. For the same compound, the zone of inhibition at 50 µg/disc in [2] worked out at 14 mm; in experiment [5] it was 13 mm; in [8], 7 mm; in experiment [11] it was 14 mm; in experiment [14] it was 17 mm. The zone of inhibition at 100 µg/disc is 17 mm in experiment [3], 16 mm in experiment [6], 10 mm in experiment [9] and 17 mm in experiment [12].
Take `Clc1ccc(-c2c[nH]c(Nc3cc(-c4ccc(Cl)cc4)n(-c4nc(-c5ccc(Cl)cc5)cs4)n3)n2)cc1`: the zone of inhibition at 25 µg/disc in [1] came out at 32 mm; in [4], 27 mm; in [7], 18 mm; in experiment [10], 32 mm; in experiment [13], 33 mm. Also, the zone of inhibition at 50 µg/disc was 33 mm in experiment [2]; 29 mm in [5]; 19 mm in experiment [8]; 34 mm in experiment [11]; 36 mm in [14]. For the same compound, the zone of inhibition at 100 µg/disc in experiment [3] was 35 mm; in experiment [6], 30 mm; in experiment [9] it was 23 mm; in experiment [12] it was 38 mm. The MIC in experiment [15] worked out at 6.25 µg; in [16], 50 µg; in experiment [17] it was 50 µg; in experiment [18], 50 µg; in experiment [19], 6.25 µg; in experiment [20], 25 µg. For the same compound, the MBC in experiment [21] worked out at 12.5 µg; in [22], 200 µg; in experiment [23] it was 200 µg; in experiment [24], 200 µg. For the same compound, the MFC came out at 12.5 µg in experiment [25] and 100 µg in experiment [26]. The Ratio in [27] and in experiment [28] was 2 in each case.

(Values after ChEMBL document CHEMBL3286292, “Synthesis and antimicrobial activity of amine linked bis- and tris-heterocycles” (2014).)
